Laboratory results: ChEMBL document CHEMBL3045566, “Phytochemicals from Cunninghamia konishii Hayata act as antifungal agents” (2012)

How the values were obtained:
Format in all cases: functional
Trametes versicolor = test: Antifungal activity against Trametes versicolor BCRC 35253 wood decay fungi assessed as reduction of fungi mycelium growth at 100 ug/ml
How it was run: (§1)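 Fungi kept on potato dextrose agar at 4 °C. Samples dissolved in 150 μL ethanol and mixed into 15 mL PDA to give the final concentration. A 5 mm mycelial plug from the culture edge was placed centrally on each 9-cm plate. Plates were held in the dark at 26 ± 2 °C and 70% RH. Antifungal index was scored once control plates without test material were fully overgrown.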

Laetiporus sulphureus = test: Antifungal activity against Laetiporus sulphureus BCRC 35305 (wood decay fungi) assessed as reduction of fungi mycelium growth at 100 ug/ml; how it was run: as §1
Gloeophyllum trabeum = test: Antifungal activity against Gloeophyllum trabeum BCRC 31614 (wood decay fungi) assessed as reduction of fungi mycelium growth at 100 ug/ml; how it was run: as §1
Lenzites betulinus = test: Antifungal activity against Lenzites betulinus BCRC 35296 assessed as reduction of fungi mycelium growth at 100 ug/ml; how it was run: as §1

Q: For `C[C@@H]1CC[C@H]2C(C)(C)[C@H]3C[C@@]12CC[C@@]3(C)O` [CEDROL], which inhibition at 100 µg/mL (Trametes versicolor) is on record?
A: 74.8%

Q: What about the inhibition at 100 µg/mL (Laetiporus sulphureus) of the same compound?
A: 100%

Q: What about the inhibition at 100 µg/mL (Gloeophyllum trabeum) of the same compound?
A: 68.3%

Q: And the inhibition at 100 µg/mL (Lenzites betulinus)?
A: 95.5%

Q: Which results are given for `CC1=C[C@@H]2[C@@H](CC1)[C@@](C)(O)CC[C@H]2C(C)C` [T-CADINOL]?
A: inhibition at 100 µg/mL (Trametes versicolor): 51.4%; inhibition at 100 µg/mL (Laetiporus sulphureus): 100%; inhibition at 100 µg/mL (Gloeophyllum trabeum): 100%; inhibition at 100 µg/mL (Lenzites betulinus): 100%

Q: What does the source list for `C=CC(=C)CC[C@@H]1[C@@]2(C)CCCC(C)(C)[C@@H]2CC[C@@]1(C)O` [ISOABIENOL]?
A: inhibition at 100 µg/mL (Trametes versicolor): 27.8%; inhibition at 100 µg/mL (Laetiporus sulphureus): 8.2%; inhibition at 100 µg/mL (Gloeophyllum trabeum): 6.8%; inhibition at 100 µg/mL (Lenzites betulinus): 25.6%

Q: What does the source list for `CCCCCCCCCC[N+](C)(C)CCCCCCCCCC` [DIDECYLDIMETHYLAMMONIUM CHLORIDE]?
A: inhibition at 100 µg/mL (Trametes versicolor): 100%; inhibition at 100 µg/mL (Laetiporus sulphureus): 100%; inhibition at 100 µg/mL (Gloeophyllum trabeum): 100%; inhibition at 100 µg/mL (Lenzites betulinus): 100%

Q: How did the inhibition at 100 µg/mL (Trametes versicolor) turn out when `CC1=C[C@H]2[C@H](C(C)C)CC[C@](C)(O)[C@H]2CC1` [T-MUUROLOL] was run?
A: 39.5%

Q: What about the inhibition at 100 µg/mL (Laetiporus sulphureus) of the same compound?
A: 100%

Q: What about the inhibition at 100 µg/mL (Gloeophyllum trabeum) of the same compound?
A: 100%

Q: And the inhibition at 100 µg/mL (Lenzites betulinus)?
A: 100%
